High-throughput results deposited in PubChem BioAssay by several laboratories.
An excerpt weighted towards active compounds, which were near 1.4% of everything screened.
Redox H2O2 prof: compounds producing H2O2 with reducing agent – biochemical, NIH compound library profiling, artefact control for MLSCN library redox annotation, primary screen. DTT-dependent redox cycling H2O2, phenol red/HRP absorbance; 100% = 100 µM peroxide control, 0% = buffer. activation, % at 10 µM. 200,000 compounds, 0.03% hits. AID 878;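 active = activation of at least 50% relative to the plate's high and low controls in the primary single-dose screen; inactive = activation below 50%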;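 also: compound incubated with DTT at 0.8 mM final as the reducing agent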
HKDC1 inh: blocks human hexokinase HKDC1 activity; inhibition, % at 20 µM; recombinant HKDC1, G6PDH/diaphorase resazurin coupled fluorescence; Q2TB90; 340,000 compounds, 0.16% hits;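 active = inhibition above about 35% when tested at 20 µM, limit read from the data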
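Assay system: in-house recombinant HK5 (HKDC1) enzyme. Input: HKDC1 at 5 µg/mL. Medium: Tris pH 8.0 buffer with MgCl2, Tween-20, BSA, BME. Dosing: single 20 µM dose. Schedule: 90 min reaction incubation at room temperature, dark. Signal: resazurin-to-resorufin fluorescence via G6PDH and diaphorase coupling, 525/613 nm. Controls: DMSO-enzyme wells negative, buffer-substituted wells positive.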
Apaf1 inhib: human Apaf-1 inhibition; O14727; reconstituted apoptosome caspase-3 activity, DEVD-Rh110 fluorescence; inhibition, % at 20 µM; 330,000 compounds, 0.71% hits; AID 489030; active = inhibition of at least 40% at 20 µM
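Assay system: Apoptosome proteins | Medium: pH 7.5 Hepes buffer with CHAPS, BSA, DTT | Also added: Cytochrome c and DEVD-Rh110 substrate | Times: 30 min plus 50 min, RT | Detection: Rhodamine 110 fluorescence at Ex 480/Em 540 nm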
UBC9 SUMO inh: inhibitors of human SUMOylation (UBC9). P63279. HTRF SUMOylation assay, SAE1/SAE2 + UBC9, in vitro. inhibition, % at 35 µM. 290,000 compounds, 0.36% hits; in the data active = inhibition above about 50%, passing the limit was not always enough
Target sequence (P63279 whole entry, looked up): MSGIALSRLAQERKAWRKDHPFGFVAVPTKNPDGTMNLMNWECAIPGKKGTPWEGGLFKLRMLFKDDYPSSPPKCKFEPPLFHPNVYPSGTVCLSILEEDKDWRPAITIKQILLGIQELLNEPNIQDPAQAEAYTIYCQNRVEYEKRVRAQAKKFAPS
GSTO1 inh: GSTO1 inhibition, counter-screen for RBBP9 inhibitors; inhibition, % at 5.96 µM; recombinant GSTO1, activity-based probe fluorescence polarization; 300,000 compounds, 1.1% hits;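 active = inhibition above the campaign mean inhibition plus 3 SD, cut at about 35% in these data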
Target sequence (P78417 whole entry, looked up): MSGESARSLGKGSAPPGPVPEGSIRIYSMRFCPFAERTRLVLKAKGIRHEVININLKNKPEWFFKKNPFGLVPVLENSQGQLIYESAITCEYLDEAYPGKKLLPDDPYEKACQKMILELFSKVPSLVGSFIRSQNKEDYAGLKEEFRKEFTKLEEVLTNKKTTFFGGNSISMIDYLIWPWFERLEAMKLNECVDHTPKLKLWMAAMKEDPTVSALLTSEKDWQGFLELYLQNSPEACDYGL
Numbers stand for hits; i = inactive; nt = no result given.

SMILES	Redox H2O2 prof	HKDC1 inh	Apaf1 inhib	UBC9 SUMO inh	GSTO1 inh
O=C(CSc1ccc2ccccc2c1)NCCc1ccc(O)c(O)c1	i	i	i	i	52.4
Cc1ccc2c(cnn2C(=O)CCC(=O)N2CCCCC2C)c1 (configuration not stated)	nt	i	i	i	i
CCSc1nnc(NC(=O)CSc2nc(CC)nc3c2c(=O)n(C)c(=O)n3C)s1	i	i	i	i	36.1
COc1ccc(Br)cc1/C=N/NC(=O)c1cc(Br)ccc1O	i	nt	i	i	i
CCN1C(=O)[C@H]2[C@@H](c3ccc(-c4ccc(OC)cc4)c(OC)c3)N3CCCC[C@@]3(C(=O)OC)[C@H]2C1=O	nt	i	i	nt	i
O=C(NCC(=O)c1ccccc1)OCc1ccc([N+](=O)[O-])cc1	nt	i	i	i	i
CCOc1ccc(N(C(=O)c2ccc(S(=O)(=O)N3CCCC3)cc2)C2C=CS(=O)(=O)C2)cc1 (configuration not stated)	nt	i	i	i	i
CC(=O)c1ccc(N2CCN(C(=O)c3ccc(Cn4c(=S)[nH]c5ccc(N6CCOCC6)cc5c4=O)cc3)CC2)cc1	i	i	i	i	34.9
Cc1ccc2nc(-c3ccccc3)cc(C(=O)N(C)CC(=O)Nc3ccccc3Br)c2c1	nt	i	i	nt	i
COCCn1cnnc1SCC(=O)Nc1sc2c(c1C#N)CCC2	nt	i	i	nt	nt
CC(CCc1ccccc1)NC(=O)CNC(=S)N(Cc1cccs1)C1CCCC1 (configuration not stated)	i	i	nt	i	nt
CN1CCc2c(sc(NC(=O)c3ccc(C(=O)c4ccccc4)cc3)c2C(N)=O)C1	nt	i	43.7	i	i
O=C(NCC(c1cccs1)N1CCOCC1)c1ccccc1NS(=O)(=O)c1ccc(Cl)c([N+](=O)[O-])c1 (configuration not stated)	i	i	i	i	50.2
O=C(Nc1ccc(S(=O)(=O)Nc2nccs2)cc1)c1ccccc1OC(F)F	nt	i	i	nt	nt
COc1ccc(/C=C2\SC(=O)N(CC(=O)NNC(=O)c3ccccc3O)C2=O)cc1	i	i	i	56.3	i
CCOC(=O)c1[nH]c2ccc(Br)cc2c1NC(=O)CCN1CCCC(C)C1 (configuration not stated)	i	nt	97.3	i	i
COc1ccc2c(C)c(C(=O)NCC(C)O)oc2c1OC (configuration not stated)	i	i	i	59.1	i
O=C(NCCc1cccnc1)C1CCC(=O)N(CCc2cccc(F)c2)C1 (configuration not stated)	nt	i	i	i	nt
CCOc1cc(C(=O)N(CC)CC(=O)Nc2c(F)cccc2F)ccc1OCC(=O)N1CCCCC1	nt	i	i	nt	i
O=C(NCCCN1CCCC1)Nc1ccccc1[N+](=O)[O-]	nt	i	i	i	i
CC(=O)N1CCN(c2ccc(NC(=O)c3cccc([N+](=O)[O-])c3)cc2)CC1	nt	i	i	i	i
CCOc1cc(/C=N/N=C(N)N)ccc1OCc1ccc(Cl)cc1	i	i	nt	i	i
Cc1nn(-c2ccccc2)c2c1C(c1c(C)[nH]c(C#N)c1C)C(C#N)=C(N)O2 (configuration not stated)	i	i	i	74.7	i
O=C(O)c1c[nH]c2ccc([N+](=O)[O-])cc2c1=O	nt	i	nt	nt	nt
N#Cc1c(N)sc(=S)c2c1CCN(Cc1ccccc1)C2	nt	nt	95.5	66.6	50.5
SMILES	Redox H2O2 prof	HKDC1 inh	Apaf1 inhib	UBC9 SUMO inh	GSTO1 inh
CCC1(c2ccccc2)NC(=O)N(CC(=O)NCc2ccc(OC)cc2)C1=O (configuration not stated)	nt	i	i	i	i
CCN1CCc2c(sc(NC(=O)c3ccc4ccccc4c3)c2C(N)=O)C1	nt	nt	40.3	i	i
O=C(COC(=O)COc1ccc2ccccc2c1)NC1CCCc2ccccc21 (configuration not stated)	i	i	i	i	i
COCCNC(=O)COc1ccc(Br)cc1Cl	i	i	i	i	i
Cc1c(NS(=O)(=O)c2cc(C(=O)NCCN(C)C)ccc2Cl)c(=O)n(-c2ccccc2)n1C	nt	i	i	i	37
Cc1cc2c(C)cc(=O)[nH]c2cc1NC(=O)CCl	nt	i	i	i	70.8
COc1cc(Cl)c(C)cc1NC(=O)CSc1sc2c(O)cc(=O)[nH]c2c1C#N	nt	i	i	i	i
O=C1CC(O)(C(F)(F)F)Oc2c1ccc1ccccc21 (configuration not stated)	i	i	i	i	i
COc1cc(-c2nc(C(=O)NC3CCN(Cc4ccccc4)CC3)cc3c2[nH]c2ccccc23)cc(OC)c1OC	nt	i	40.9	i	i
CC(=O)c1ccc(NC(=S)Nc2cccc3ccccc23)cc1	nt	i	44.6	i	i
O=C1C(Cl)=C(NCCCN2CCOCC2)C(=O)c2ccccc21	nt	i	nt	nt	nt
CC(Sc1ccccc1)C(=O)N1CCN(S(=O)(=O)c2cccc(Br)c2)CC1 (configuration not stated)	nt	i	i	i	i
O=C(NNC(=O)c1cc(Cl)ccc1O)c1cccc(S(=O)(=O)N2CCOCC2)c1	nt	i	i	nt	37
CCN1CCN(Cc2ccc(NC(=O)c3cc(NC(=O)c4cc5cccc(OC)c5o4)cc(OC)c3)cc2C(F)(F)F)CC1	nt	i	63	i	i
CC1=NN(c2ccccc2C(=O)O)C(=O)C1N=Nc1ccccc1 (configuration not stated)	nt	i	i	i	35.6
CCOc1ccccc1Oc1c(C)oc2c(CN3CCN(C)CC3)c(O)ccc2c1=O	i	i	i	50.2	i
CCNC(=O)O/N=C1\CCCCC1c1ccc([N+](=O)[O-])cc1[N+](=O)[O-] (configuration not stated)	nt	i	i	i	i
O=C(Nc1ccccc1O)c1cc(S(=O)(=O)N2CCOCC2)c(Cl)cc1Cl	i	i	i	60.2	i
CCCCOCCCNS(=O)(=O)c1ccccc1	i	i	i	i	i
COC(CN(C(=O)CCl)C(C(=O)NC1CCCCC1)c1ccccc1C)OC (configuration not stated)	i	i	i	i	79.6
CCc1nc(SCC(=O)Nc2nnc(CC)s2)c2c(C)c(C)sc2n1	i	i	i	i	35.2
CC1=NOC(=O)/C1=C\c1ccc(-c2ccc(Br)cc2C(=O)O)o1	i	i	i	i	i
COc1ccc(C(N)c2nccc3cc(OC)c(OC)cc23)cc1OC (configuration not stated)	nt	i	i	i	39
CC1(C)CC(=O)C=C(NCC(=O)O)C1	i	i	i	i	i
Cc1ccoc1C(=O)NCCNC(=O)c1occc1C	nt	i	i	nt	i
COc1ccc(/C(C)=N/OC/C(O)=C(\C#N)c2nc3ccccc3[nH]2)cc1OC	i	i	i	i	i
CC1=NN(c2ccccc2)C(=O)/C1=C\c1cc(C)n(C)c1C	nt	i	i	i	i
COc1ccc(N(C(=O)Cc2cccs2)C(C(=O)NC2CCCC2)c2ccncc2)cc1OC (configuration not stated)	nt	i	i	i	i
COc1ccccc1CNC(=O)CC12CC3CC(CC(Br)(C3)C1)C2	nt	i	i	i	i
COc1ccc(/C(C)=N/OC/C(O)=C(\C#N)c2nc3ccccc3[nH]2)c(OC)c1	i	i	i	i	36.9
